According to ChEMBL document CHEMBL1132175, “Synthesis and in vivo evaluation of new contrast agents for cardiac MRI” (J Med Chem, 1999):
Converted amounts (≈) assume the structure as drawn.

Key:
[1] = Aqueous solubility of the compound; type: physicochemical; conditions: water; read-out: S
Procedure, shortened: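 Gd–ligand 1:1 complexes were made from GdCl3 in water at pH 7.0 over a series of nominal concentrations around the expected precipitation point. Experimental concentration was taken as ΔR1(observed)/ρ1. ρ1 came from one well-dissolved sample whose Gd was measured by ICP-OES.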

[2] = tested on: Mustela putorius furo; test: In vivo Myocardial MRI signal intensity (MRI IE)in ferrets induced by the compound at 50 umol/kg was measured at 0-10 min.; type: functional, Myocardium
Procedure, shortened: (§1)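 Ferrets received a bolus of 50 µmol/kg Gd complex. BAE and ABE were given as water-soluble pH 7 solutions; ABE used a 1.2-fold ligand excess and 10 mM Gd. BPE, BBE, BHE and BME were given in lecithin/cholesterol liposomes in 0.9% saline/20 mM HEPES pH 7.4. Myocardial signal was read on 1.5 T MRI (head coil) against an agarose phantom and compared with pre-agent control images. Imaging ran over 3 h.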

[3] = tested on: Mustela putorius furo; test: In vivo Myocardial MRI signal intensity (MRI IE)in ferrets induced by the compound at 50 umol/kg was measured at 180 min.; type: functional, Myocardium; procedure, shortened: as §1
[4] = tested on: Mustela putorius furo; test: In vivo Myocardial MRI signal intensity (MRI IE)in ferrets induced by the compound at 50 umol/kg was measured at 30-60 min.; type: functional, Myocardium; procedure, shortened: as §1
[5] = tested on: Mustela putorius furo; test: In vivo Myocardial MRI signal intensity (MRI IE)in ferrets induced by the compound at 50 umol/kg was measured at 180 min; type: functional, Myocardium; procedure, shortened: as §1

| SMILES | solubility [1] [mM] | IE [2] [%] | IE [3] [%] | IE [4] [%] | IE [5] [%] |
| --- | --- | --- | --- | --- | --- |
| CCC(=O)OCCN(CCN(CCOC(=O)CC)CC(=O)N(CC(=O)O)CC(=O)O)CC(=O)N(CC(=O)O)CC(=O)O | 7 (≈ 4250 µg/mL) | 34.6 | 47.2 | 38.4 | – |
| CCCCCC(=O)OCCN(CCN(CCOC(=O)CCCCC)CC(=O)N(CC(=O)O)CC(=O)O)CC(=O)N(CC(=O)O)CC(=O)O | 0.5 (≈ 345 µg/mL) | 32.3 | 30.1 | 41.7 | – |
| CCCC(=O)OCCN(CCN(CCOC(=O)CCC)CC(=O)N(CC(=O)O)CC(=O)O)CC(=O)N(CC(=O)O)CC(=O)O | 5 (≈ 3170 µg/mL) | 53.1 | 39.3 | 52.1 | – |
| CCCC(=O)OCCN(CCN(CCOC(C)=O)CC(=O)N(CC(=O)O)CC(=O)O)CC(=O)N(CC(=O)O)CC(=O)O | 25 (≈ 15200 µg/mL) | 42.8 | 38.5 | 43.6 | – |
| CCCCCCCCCCCCCC(=O)OCCN(CCN(CCOC(=O)CCCCCCCCCCCCC)CC(=O)N(CC(=O)O)CC(=O)O)CC(=O)N(CC(=O)O)CC(=O)O | 0.015 (≈ 13.7 µg/mL) | 55.2 | 65.2 | 67.2 | – |
| CC(=O)OCCN(CCN(CCOC(C)=O)CC(=O)N(CC(=O)O)CC(=O)O)CC(=O)N(CC(=O)O)CC(=O)O | 30 (≈ 17400 µg/mL) | 87.2 | – | 10.1 | 10.1 |
